Laboratory results taken from ChEMBL document CHEMBL3352336, “Discovery libraries targeting the major enzyme classes: the serine hydrolases” (Bioorg Med Chem Lett, 2014).

Tested on: not listed separately
Test: Retention time of the compound
Type: physicochemical

Compound	Retention_time [min]
N#Cc1cnn(C(=O)NCc2ccc(-c3ccccc3)cc2)c1	3.897
Cc1cnn(C(=O)NCCCCc2ccccc2)c1	3.713
N#Cc1cnn(C(=O)NCCCCc2ccccc2)c1	3.746
Cc1cnn(C(=O)OCCCCc2ccccc2)c1	3.988
N#Cc1cnn(C(=O)OCCCCc2ccccc2)c1	3.762
Cc1cnn(C(=O)CCCCCc2ccccc2)c1	4.2
N#Cc1cnn(C(=O)CCCCCc2ccccc2)c1	3.998
Cc1cnn(C(=O)NCCCc2ccccc2)c1	3.616
N#Cc1cnn(C(=O)NCCCc2ccccc2)c1	3.915
Cc1cnn(C(=O)OCCCc2ccccc2)c1	3.69
N#Cc1cnn(C(=O)OCCCc2ccccc2)c1	3.927
Cc1cnn(C(=O)CCCCc2ccccc2)c1	3.687
N#Cc1cnn(C(=O)CCCCc2ccccc2)c1	3.702
O=C(NCCCCCc1ccccc1)n1cccn1	4.011
Cc1cnn(C(=O)NCCCCCc2ccccc2)c1	4.178
N#Cc1cnn(C(=O)NCCCCCc2ccccc2)c1	4.125
Cc1cnn(C(=O)OCCCCCc2ccccc2)c1	4.104
N#Cc1cnn(C(=O)OCCCCCc2ccccc2)c1	4.274
O=C(NCc1ccc2ccccc2c1)n1cccn1	4.106
Cc1cnn(C(=O)NCc2ccc3ccccc3c2)c1	4.243
N#Cc1cnn(C(=O)NCc2ccc3ccccc3c2)c1	4.14
Cc1cnn(C(=O)OCc2ccc3ccccc3c2)c1	3.998
N#Cc1cnn(C(=O)OCc2ccc3ccccc3c2)c1	3.689
Cc1cnn(C(=O)Cc2ccc3ccccc3c2)c1	3.992
N#Cc1cnn(C(=O)Cc2ccc3ccccc3c2)c1	3.906

Compound	Retention_time [min]
O=C(NCc1ccc(-c2ccccc2)cc1)n1cccn1	3.944
Cc1cnn(C(=O)NCc2ccc(-c3ccccc3)cc2)c1	3.907
Cc1cnn(C(=O)OCc2ccc(-c3ccccc3)cc2)c1	4.102
N#Cc1cnn(C(=O)OCc2ccc(-c3ccccc3)cc2)c1	4.103
O=C(Cc1ccc(-c2ccccc2)cc1)n1cccn1	4.1
Cc1cnn(C(=O)Cc2ccc(-c3ccccc3)cc2)c1	3.467
N#Cc1cnn(C(=O)Cc2ccc(-c3ccccc3)cc2)c1	3.977
O=C(NCc1ccc(Oc2ccccc2)cc1)n1cccn1	3.987
Cc1cnn(C(=O)NCc2ccc(Oc3ccccc3)cc2)c1	3.992
N#Cc1cnn(C(=O)NCc2ccc(Oc3ccccc3)cc2)c1	4.022
Cc1cnn(C(=O)OCc2ccc(Oc3ccccc3)cc2)c1	3.899
N#Cc1cnn(C(=O)OCc2ccc(Oc3ccccc3)cc2)c1	3.92
O=C(NCc1ccc(OCc2ccccc2)cc1)n1cccn1	3.896
Cc1cnn(C(=O)NCc2ccc(OCc3ccccc3)cc2)c1	3.876
N#Cc1cnn(C(=O)NCc2ccc(OCc3ccccc3)cc2)c1	3.877
Cc1cnn(C(=O)OCc2ccc(OCc3ccccc3)cc2)c1	3.91
N#Cc1cnn(C(=O)OCc2ccc(OCc3ccccc3)cc2)c1	3.912
Cc1cnn(C(=O)Nc2ccc3ccccc3c2)c1	3.9
N#Cc1cnn(C(=O)Nc2ccc3ccccc3c2)c1	3.965
Cc1cnn(C(=O)Oc2ccc3ccccc3c2)c1	3.954
N#Cc1cnn(C(=O)Oc2ccc3ccccc3c2)c1	3.9
Cc1ccc(CNC(=O)n2cc(C)cn2)cc1	4.11
Cc1ccc(CNC(=O)n2cc(C#N)cn2)cc1	3.97
Cc1ccc(COC(=O)n2cc(C)cn2)cc1	4.122
Cc1ccc(COC(=O)n2cc(C#N)cn2)cc1	3.988

Further lines, results first:

Retention_time [min]	Compound
3.484	O=C(N1CCCCC1)n1cccn1
3.933	Cc1cnn(C(=O)N2CCCCC2)c1
3.824	N#Cc1cnn(C(=O)N2CCCCC2)c1
3.92	CC(C)(C)OC(=O)N1CCN(C(=O)n2cccn2)CC1
3.784	Cc1cnn(C(=O)N2CCN(C(=O)OC(C)(C)C)CC2)c1
3.946	CC(C)(C)OC(=O)N1CCN(C(=O)n2cc(C#N)cn2)CC1
3.518	CC(C)(C)OC(=O)N1CCCN(C(=O)n2cccn2)CC1
3.959	Cc1cnn(C(=O)N2CCCN(C(=O)OC(C)(C)C)CC2)c1
3.792	CC(C)(C)OC(=O)N1CCCN(C(=O)n2cc(C#N)cn2)CC1
3.884	CN(CCN(C)C(=O)n1cccn1)C(=O)OC(C)(C)C
3.969	Cc1cnn(C(=O)N(C)CCN(C)C(=O)OC(C)(C)C)c1
3.791	CN(CCN(C)C(=O)n1cc(C#N)cn1)C(=O)OC(C)(C)C
3.894	O=C(N1CCN(Cc2ccccc2)CC1)n1cccn1
4.201	Cc1cnn(C(=O)N2CCN(Cc3ccccc3)CC2)c1
3.899	N#Cc1cnn(C(=O)N2CCN(Cc3ccccc3)CC2)c1
3.791	O=C(N1CCN(Cc2ccc3ccccc3c2)CC1)n1cccn1
3.896	Cc1cnn(C(=O)N2CCN(Cc3ccc4ccccc4c3)CC2)c1
3.915	N#Cc1cnn(C(=O)N2CCN(Cc3ccc4ccccc4c3)CC2)c1
3.989	O=C(N1CCN(Cc2ccc3ccccc3c2)CC1)n1cc(Br)cn1
3.844	O=C(N1CCN(Cc2ccc3ccccc3c2)CC1)n1cc(I)cn1
3.897	O=C(N1CCN(Cc2ccc(-c3ccccc3)cc2)CC1)n1cccn1
3.899	Cc1cnn(C(=O)N2CCN(Cc3ccc(-c4ccccc4)cc3)CC2)c1
3.999	COC(=O)c1cnn(C(=O)N2CCN(Cc3ccc4ccccc4c3)CC2)c1

Retention_time [min]	Compound
3.929	O=C(N1CCN(Cc2ccc(OCc3ccccc3)cc2)CC1)n1cccn1
3.899	Cc1cnn(C(=O)N2CCN(Cc3ccc(OCc4ccccc4)cc3)CC2)c1
3.787	N#Cc1cnn(C(=O)N2CCN(Cc3ccc(OCc4ccccc4)cc3)CC2)c1
3.893	O=C(N1CCN(Cc2ccc(Oc3ccccc3)cc2)CC1)n1cccn1
3.987	Cc1cnn(C(=O)N2CCN(Cc3ccc(Oc4ccccc4)cc3)CC2)c1
3.927	N#Cc1cnn(C(=O)N2CCN(Cc3ccc(Oc4ccccc4)cc3)CC2)c1
3.877	N#Cc1cnn(C(=O)N2CCN(Cc3ccc(-c4ccccc4)cc3)CC2)c1
3.955	O=C(NCCCCc1ccccc1)n1cccn1
3.779	O=C(OCCCCc1ccccc1)n1cccn1
4.199	O=C(CCCCCc1ccccc1)n1cccn1
3.989	O=C(NCCCc1ccccc1)n1cccn1
3.669	O=C(OCCCc1ccccc1)n1cccn1
3.977	O=C(CCCCc1ccccc1)n1cccn1
4.159	O=C(OCCCCCc1ccccc1)n1cccn1
4.008	O=C(OCc1ccc2ccccc2c1)n1cccn1
3.788	O=C(Cc1ccc2ccccc2c1)n1cccn1
3.999	O=C(OCc1ccc(-c2ccccc2)cc1)n1cccn1
3.989	O=C(OCc1ccc(Oc2ccccc2)cc1)n1cccn1
3.905	O=C(OCc1ccc(OCc2ccccc2)cc1)n1cccn1
3.895	O=C(Nc1ccc2ccccc2c1)n1cccn1
3.96	O=C(Oc1ccc2ccccc2c1)n1cccn1
4.104	Cc1ccc(CNC(=O)n2cccn2)cc1
4.1	Cc1ccc(COC(=O)n2cccn2)cc1

Target: T1, Fatty-acid amide hydrolase 1 (Rattus norvegicus, UniProt P97612)
T1 sequence (P97612 whole entry): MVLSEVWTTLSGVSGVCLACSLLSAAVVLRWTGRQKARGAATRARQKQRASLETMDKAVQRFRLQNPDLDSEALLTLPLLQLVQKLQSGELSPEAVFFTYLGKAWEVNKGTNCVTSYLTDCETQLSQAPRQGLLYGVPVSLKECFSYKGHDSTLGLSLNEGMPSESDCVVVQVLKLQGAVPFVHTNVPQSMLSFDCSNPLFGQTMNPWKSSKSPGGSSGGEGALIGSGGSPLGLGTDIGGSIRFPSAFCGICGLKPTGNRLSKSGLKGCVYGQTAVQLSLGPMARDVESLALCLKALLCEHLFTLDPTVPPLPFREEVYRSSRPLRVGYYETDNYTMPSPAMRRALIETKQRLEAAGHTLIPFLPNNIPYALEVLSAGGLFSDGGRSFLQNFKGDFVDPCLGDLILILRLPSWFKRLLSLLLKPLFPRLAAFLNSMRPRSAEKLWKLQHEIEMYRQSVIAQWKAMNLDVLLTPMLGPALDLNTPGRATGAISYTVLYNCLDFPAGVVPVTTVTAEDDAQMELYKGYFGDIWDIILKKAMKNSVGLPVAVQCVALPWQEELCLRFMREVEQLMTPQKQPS
Test: Irreversible inhibition of recombinant rat FAAH preincubated for 3 hrs
Outline: (§1)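 Recombinant FAAH (rFAAH) was preincubated with the inhibitor for 3 h before activity was measured. Results are reported as an apparent Ki in nM.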

Ki [µM]	Compound
0.0098	O=C(N1CCN(Cc2ccc3ccccc3c2)CC1)n1cccn1
0.13	Cc1cnn(C(=O)N2CCN(Cc3ccc4ccccc4c3)CC2)c1
0.00016	N#Cc1cnn(C(=O)N2CCN(Cc3ccc4ccccc4c3)CC2)c1
0.00047	O=C(N1CCN(Cc2ccc3ccccc3c2)CC1)n1cc(Br)cn1
0.00029	O=C(N1CCN(Cc2ccc3ccccc3c2)CC1)n1cc(I)cn1
0.00036	COC(=O)c1cnn(C(=O)N2CCN(Cc3ccc4ccccc4c3)CC2)c1
0.0092	O=C(N1CCN(Cc2ccc(Oc3ccccc3)cc2)CC1)n1cccn1
0.21	Cc1cnn(C(=O)N2CCN(Cc3ccc(Oc4ccccc4)cc3)CC2)c1
0.0001	N#Cc1cnn(C(=O)N2CCN(Cc3ccc(Oc4ccccc4)cc3)CC2)c1

Target: T1, Fatty-acid amide hydrolase 1
Test: Inhibition of recombinant rat FAAH preincubated for 3 hrs
Outline: as §1

Compound	Ki [µM]
Cc1cnn(C(=O)NCCCCc2ccccc2)c1	0.55
N#Cc1cnn(C(=O)NCCCCc2ccccc2)c1	0.042
Cc1cnn(C(=O)OCCCCc2ccccc2)c1	> 5
N#Cc1cnn(C(=O)OCCCCc2ccccc2)c1	0.21
Cc1cnn(C(=O)CCCCCc2ccccc2)c1	> 5
N#Cc1cnn(C(=O)CCCCCc2ccccc2)c1	> 5

Now from value to compound:

Ki [µM]	Compound
0.75	O=C(N1CCCCC1)n1cccn1
> 1	Cc1cnn(C(=O)N2CCCCC2)c1
0.08	N#Cc1cnn(C(=O)N2CCCCC2)c1
0.34	CC(C)(C)OC(=O)N1CCN(C(=O)n2cccn2)CC1
0.85	Cc1cnn(C(=O)N2CCN(C(=O)OC(C)(C)C)CC2)c1
0.055	CC(C)(C)OC(=O)N1CCN(C(=O)n2cc(C#N)cn2)CC1
0.18	O=C(N1CCN(Cc2ccccc2)CC1)n1cccn1
0.25	Cc1cnn(C(=O)N2CCN(Cc3ccccc3)CC2)c1
0.075	N#Cc1cnn(C(=O)N2CCN(Cc3ccccc3)CC2)c1
0.012	O=C(N1CCN(Cc2ccc(-c3ccccc3)cc2)CC1)n1cccn1
0.17	Cc1cnn(C(=O)N2CCN(Cc3ccc(-c4ccccc4)cc3)CC2)c1
0.01	O=C(N1CCN(Cc2ccc(OCc3ccccc3)cc2)CC1)n1cccn1
0.1	Cc1cnn(C(=O)N2CCN(Cc3ccc(OCc4ccccc4)cc3)CC2)c1
0.00016	N#Cc1cnn(C(=O)N2CCN(Cc3ccc(OCc4ccccc4)cc3)CC2)c1
0.00019	N#Cc1cnn(C(=O)N2CCN(Cc3ccc(-c4ccccc4)cc3)CC2)c1
0.29	O=C(NCCCCc1ccccc1)n1cccn1
0.71	O=C(OCCCCc1ccccc1)n1cccn1
> 5	O=C(CCCCCc1ccccc1)n1cccn1
